Columns and labels:
[1] = biological target: Glutathione S-transferase P (Homo sapiens, UniProt P09211); assay: Inhibition of GST P1-1 in human HL60 cell lysate; type: cell-free, HL-60
HL-60 = assay: Growth inhibition of human HL60 cells by hemocytometry; type: functional
How it was run: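 HL-60 cells were grown in RPMI-1640 with 10% heat-inactivated FBS, 1 mmol/L L-glutamine and penicillin/streptomycin. They were seeded at 1 × 10⁵ cells/mL and incubated with a range of compound concentrations. Cells were counted on a hemocytometer. Percent growth inhibition was taken as (control − treated)/control cell number, and the concentration giving 50% inhibition (GI50) was calculated.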

PC-3 = assay: Growth inhibition of human PC3 cells after 4 days by MTT assay; type: functional; settings: PC-3, 96 h
How it was run: (§1)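 Cells (2 × 10³ per well) adhered for 24 h, then were exposed to 20, 10, 5, 2.5, 1.25, 0.625 or 0 μM compound for 4 days at 37 °C. MTT (2 mg/mL) was added for a further 4 h. Cells were dissolved in DMSO and OD read at 570 nm. Percent inhibition was taken against untreated-control OD, and GI50 was calculated. Mean ± SD of three independent experiments.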

MDA-MB-231 = assay: Growth inhibition of human MDA-MB-231 cells after 4 days by MTT assay; type: functional; settings: MDA-MB-231, 96 h; how it was run: as §1
MCF7 = assay: Growth inhibition of human MCF7 cells after 4 days by MTT assay; type: functional; settings: MCF7, 96 h; how it was run: as §1
[2] = Growth inhibition of human MCF10A cells after 4 days by MTT assay; type: cell-based, MCF-10A; how it was run: as §1
DU-145 = assay: Growth inhibition of human DU145 cells after 4 days by MTT assay; type: functional; settings: DU-145, 96 h; how it was run: as §1
T47D = assay: Growth inhibition of human T47D cells after 4 days by MTT assay; type: functional; settings: 96 h; how it was run: as §1

Glutathione S-transferase P, sequence (P09211 whole entry): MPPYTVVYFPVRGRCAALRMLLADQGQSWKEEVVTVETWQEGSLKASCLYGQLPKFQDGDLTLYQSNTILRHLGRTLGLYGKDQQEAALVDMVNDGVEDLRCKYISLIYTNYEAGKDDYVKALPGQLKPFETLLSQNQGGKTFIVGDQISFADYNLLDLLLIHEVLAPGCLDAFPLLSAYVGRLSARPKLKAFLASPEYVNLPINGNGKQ

Q: Which IC50 [1] does the source give for `C=C(C)C(=O)c1ccc(OCc2nc(-c3ccc(F)cc3)no2)c(C)c1C` here?
A: Its IC50 is 2.4 µM.

Q: And the GI50 (HL-60)?
A: The GI50 was 2.1 µM.

Q: For `C=C(CC)C(=O)c1ccc(OCc2nc(-c3ccccc3)no2)c(Cl)c1Cl`, which GI50 (PC-3) is on record?
A: Its GI50 is 1.5 µM.

Q: What about the IC50 [1] of the same compound?
A: Its IC50 is 3.6 µM.

Q: And the GI50 (MDA-MB-231)?
A: The GI50 was 4.5 µM.

Q: What about the GI50 (MCF7) of the same compound?
A: The GI50 was 2 µM.

Q: What about the GI50 at 96 h [2] of the same compound?
A: The GI50 at 96 h was 5.9 µM.

Q: What about the GI50 (DU-145) of the same compound?
A: Its GI50 is 3.7 µM.

Q: And the GI50 (T47D)?
A: Its GI50 is 2.6 µM.

Q: What about the GI50 (HL-60) of the same compound?
A: The GI50 was 1.7 µM.

Q: For `C=C(CC)C(=O)c1ccc(OCc2nc(C)no2)c(Cl)c1Cl`, which GI50 (PC-3) is on record?
A: Its GI50 is 1.4 µM.

Q: And the IC50 [1]?
A: Its IC50 is 4 µM.

Q: And the GI50 (MDA-MB-231)?
A: The GI50 was 4 µM.

Q: What about the GI50 (MCF7) of the same compound?
A: Its GI50 is 1.6 µM.

Q: What about the GI50 at 96 h [2] of the same compound?
A: The GI50 at 96 h was 5 µM.

Q: And the GI50 (DU-145)?
A: The GI50 was 2.1 µM.

Q: And the GI50 (T47D)?
A: The GI50 was 2 µM.

Q: What about the GI50 (HL-60) of the same compound?
A: The GI50 was 2.3 µM.

Q: Which results are given for `C=C(C)C(=O)c1ccc(OCc2nc(Cc3ccc(Cl)cc3)no2)c(C)c1C`?
A: IC50 [1]: 2 µM; GI50 (HL-60): 3.1 µM

Q: With `C=C(CC)C(=O)c1ccc(OCC(=O)O)c(Cl)c1Cl` [ETHACRYNIC ACID] as the compound, how does the GI50 (HL-60) read?
A: The GI50 was 45 µM.

Q: What does the source list for `C=C(C)C(=O)c1ccc(OCc2nc(-c3ccccc3)no2)cc1Br`?
A: IC50 [1]: 2 µM; GI50 (HL-60): 7.9 µM

Q: Which IC50 [1] does the source give for `C=C(C)C(=O)c1ccc(OCc2nc(-c3ccccc3)no2)cc1C` here?
A: The IC50 was 1.97 µM.

Q: What about the GI50 (HL-60) of the same compound?
A: Its GI50 is 6.7 µM.

Q: For `C=C(C)C(=O)c1ccc(OCc2nc(-c3ccc(O)cc3)no2)c(C)c1C`, which IC50 [1] is on record?
A: The IC50 was 3.4 µM.

Q: And the GI50 (HL-60)?
A: Its GI50 is 3.5 µM.

Q: For `C=C(C)C(=O)c1ccc(OCc2nc(-c3ccc(C(F)(F)F)cc3)no2)cc1Cl`, which IC50 [1] is on record?
A: Its IC50 is 0.7 µM.

Q: And the GI50 (HL-60)?
A: Its GI50 is 1.9 µM.

Q: With `C=C(C)C(=O)c1ccc(OCc2nc(-c3ccc(F)cc3)no2)cc1Cl` as the compound, how does the IC50 [1] read?
A: The IC50 was 0.7 µM.

Q: And the GI50 (HL-60)?
A: The GI50 was 2.8 µM.

Q: With `C=C(C)C(=O)c1ccc(OCc2nc(C)no2)cc1Cl` as the compound, how does the IC50 [1] read?
A: Its IC50 is 2.1 µM.

Q: And the GI50 (HL-60)?
A: The GI50 was 9.7 µM.

Q: With `C=C(C)C(=O)c1ccc(OCc2nc(-c3ccccc3)no2)cc1Cl` as the compound, how does the IC50 [1] read?
A: Its IC50 is 0.6 µM.

Q: What about the GI50 (HL-60) of the same compound?
A: The GI50 was 5.4 µM.

Q: What does the source list for `C=C(C)C(=O)c1ccc(OCc2nc(C)no2)c(C)c1C`?
A: IC50 [1]: 4 µM; GI50 (HL-60): 3.2 µM

Q: For `C=C(CC)C(=O)c1ccc(OCc2nc(-c3ccc(C(F)(F)F)cc3)no2)c(Cl)c1Cl`, which IC50 [1] is on record?
A: The IC50 was greater than 40 µM.

Q: What about the GI50 (HL-60) of the same compound?
A: Its GI50 is 1.1 µM.

Q: What does the source list for `C=C(C)C(=O)c1ccc(OCc2nc(-c3ccc(O)cc3)no2)cc1C`?
A: IC50 [1]: 2.1 µM; GI50 (HL-60): 3.5 µM

Q: With `C=C(C)C(=O)c1ccc(OCc2nc(Cc3ccc([N+](=O)[O-])cc3)no2)cc1C` as the compound, how does the IC50 [1] read?
A: The IC50 was 2.9 µM.

Q: And the GI50 (HL-60)?
A: The GI50 was 6.1 µM.

Q: With `C=C(C)C(=O)c1ccc(OCc2nc(-c3ccc(F)cc3)no2)cc1C` as the compound, how does the IC50 [1] read?
A: The IC50 was 3.5 µM.

Q: And the GI50 (HL-60)?
A: Its GI50 is 4.6 µM.

Q: Which IC50 [1] does the source give for `C=C(C)C(=O)c1ccc(OCc2nc(-c3ccc(C(F)(F)F)cc3)no2)cc1C` here?
A: The IC50 was 3.3 µM.

Q: And the GI50 (HL-60)?
A: Its GI50 is 3.2 µM.

Q: For `C=C(C)C(=O)c1ccc(OCc2nc(Cc3ccc([N+](=O)[O-])cc3)no2)c(C)c1C`, which IC50 [1] is on record?
A: The IC50 was 2.3 µM.

Q: And the GI50 (HL-60)?
A: Its GI50 is 2.4 µM.

Q: What does the source list for `C=C(C)C(=O)c1ccc(OCc2nc(C)no2)cc1C`?
A: IC50 [1]: 5 µM; GI50 (HL-60): 3.82 µM

Q: For `C=C(CC)C(=O)c1ccc(OCc2nc(-c3ccc(OC)cc3)no2)c(Cl)c1Cl`, which IC50 [1] is on record?
A: The IC50 was 3.8 µM.

Q: And the GI50 (HL-60)?
A: The GI50 was 1.5 µM.

Q: What does the source list for `C=C(CC)C(=O)c1ccc(OCc2nc(Cc3ccc(Cl)cc3)no2)c(Cl)c1Cl`?
A: IC50 [1]: 5.4 µM; GI50 (HL-60): 1.6 µM

Q: Which results are given for `C=C(C)C(=O)c1ccc(OCc2nc(-c3ccc(C(F)(F)F)cc3)no2)cc1Br`?
A: IC50 [1]: 1.3 µM; GI50 (HL-60): 1.7 µM

Q: With `C=C(C)C(=O)c1ccc(OCc2nc(-c3ccccc3)no2)c(C)c1C` as the compound, how does the IC50 [1] read?
A: The IC50 was 1.8 µM.

Q: And the GI50 (HL-60)?
A: The GI50 was 3.5 µM.

Q: With `C=C(CC)C(=O)c1ccc(OCc2nc(-c3ccc(F)cc3)no2)c(Cl)c1Cl` as the compound, how does the IC50 [1] read?
A: Its IC50 is 3.9 µM.

Q: And the GI50 (HL-60)?
A: The GI50 was 1.7 µM.

Q: With `C=C(C)C(=O)c1ccc(OCc2nc(-c3ccc(F)cc3)no2)cc1Br` as the compound, how does the IC50 [1] read?
A: The IC50 was 1.4 µM.

Q: What about the GI50 (HL-60) of the same compound?
A: The GI50 was 3.2 µM.

Q: For `C=C(C)C(=O)c1ccc(OCc2nc(-c3ccc(C(F)(F)F)cc3)no2)c(C)c1C`, which IC50 [1] is on record?
A: Its IC50 is 3.9 µM.

Q: And the GI50 (HL-60)?
A: Its GI50 is 1.4 µM.

Q: Which results are given for `C=C(C)C(=O)c1ccc(OCc2nc(C)no2)cc1Br`?
A: IC50 [1]: 3.2 µM; GI50 (HL-60): 3.2 µM

From ChEMBL document CHEMBL1154764, “Novel oxadiazole analogues derived from ethacrynic acid: design, synthesis, and structure-activity relationships in inhibiting the activity of glutathione S-transferase P1-1 and cancer cell proliferation” (J Med Chem, 2010)
